The subject of test [1] is Salmonella enterica subsp. enterica serovar Pullorum. The test is described as follows: (§1) Antibacterial activity against Salmonella pullorum assessed as growth inhibition after 24 hrs. It is filed as functional. An outline of the steps:
(§2)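 Twofold serial dilutions in nutrient broth. The minimum concentration inhibiting visible growth was read after 24 hr incubation at 37°.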

The subject of a further test is Enterococcus faecalis. The test is described as follows: Antibacterial activity against Streptococcus faecalis assessed as growth inhibition after 24 hrs. It is filed as functional. An outline of the steps:
as §2

Test [2] relates to Staphylococcus. Kind of test: Antibacterial activity against penicillin-sensitive Staphylococcus pyogenes assessed as growth inhibition after 24 hrs. It is filed as functional. The procedure, abridged: (§3)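 Halving (twofold) serial dilutions of compound in nutrient broth, in vitro. Incubated 24 hr at 37°. Value reported is the lowest concentration that inhibited growth.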
The subject of the next test is Candida albicans. The test is described as follows: Antifungal activity against Candida albicans assessed as growth inhibition after 5 days at 37 degC. It is filed as functional. The procedure, abridged: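 Twofold serial dilutions in Sabouraud broth. The minimum inhibitory concentration was read after 5 days at 37°.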
The subject of the next test is Proteus vulgaris. The test is described as follows: Antibacterial activity against Proteus vulgaris assessed as growth inhibition after 24 hrs. It is filed as functional. An outline of the steps: as §2
The subject of test [3] is Staphylococcus. Kind of test: Antibacterial activity against penicillin-resistant Staphylococcus pyogenes assessed as growth inhibition after 24 hrs. It is filed as functional. The procedure, abridged:
as §3

A short description of test [4]: Antifungal activity against Trichophyton granulosum assessed as growth inhibition after 10 days at 28 degC. It is filed as functional. The note with it: Trichophyton mentagrophytes var. granulosum. An outline of the steps: (§4)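 Twofold serial dilutions in Sabouraud broth. The minimum inhibitory concentration was read after 10 days at 28°.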
The test system of the next test is Nannizzia gypsea. Kind of test: Antifungal activity against Microsporum gypseum assessed as growth inhibition after 10 days at 28 degC. It is filed as functional. The procedure, abridged:
as §4

In a further test the test system is Klebsiella pneumoniae. The test is described as follows: Antibacterial activity against Klebsiella pneumoniae assessed as growth inhibition after 24 hrs. It is filed as functional. An outline of the steps: as §2
For another test, the system named is Serratia marcescens. Kind of test: Antibacterial activity against Serratia marcescens assessed as growth inhibition after 24 hrs. It is filed as functional. An outline of the steps:
as §2

In a further test the test system is Klebsiella aerogenes. The test is described as follows: Antibacterial activity against Aerobacter aerogenes assessed as growth inhibition after 24 hrs. It is filed as functional. An outline of the steps:
as §2

A further test deals with Pseudomonas aeruginosa. Kind of test: Antibacterial activity against Pseudomonas aeruginosa assessed as growth inhibition after 24 hrs. It is filed as functional. An outline of the steps: as §2
Test [5] concerns Eimeria tenella. Kind of test: Anticoccidal activity against Eimeria tenella assessed as improved weight gain in chicken at 0.05%, po. It is filed as functional, organism-based. The procedure, abridged:
(§5)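 Chickens with experimental coccidiosis received compound orally in the diet at 0.05%, starting 1 day before infection. Efficacy was judged 6 days later from survival and weight gain.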

A further test has as its system Escherichia coli. The test is described as follows: Antibacterial activity against Escherichia coli 198 assessed as growth inhibition after 24 hrs. It is filed as functional. An outline of the steps:
as §2

Test [6] deals with Eimeria tenella. Kind of test: Anticoccidal activity against Eimeria tenella assessed as improved weight gain and mortality in chicken relative to noninfected control. It is filed as functional, organism-based. An outline of the steps:
as §5

For test [7], the system named is Eimeria acervulina. Kind of test: Anticoccidal activity against Eimeria acervulina assessed as improved weight gain in chicken. It is filed as functional, organism-based. The procedure, abridged:
as §5

The subject of test [8] is Eimeria tenella. The test is described as follows: Anticoccidal activity against Eimeria tenella assessed as improved weight gain in chicken at 0.002%, po. It is filed as functional, organism-based.
Test [9] can be described thus: as §1. It is filed as functional, Salmonella enterica subsp. enterica serovar Pullorum. To be noted: Salmonella enterica, 24 h; read-out: MIC. An outline of the steps: as §2
In test [10] the test system is Eimeria acervulina. The test is described as follows: Anticoccidal activity against Eimeria acervulina assessed as improved weight gain and mortality in chicken relative to noninfected control. It is filed as functional, organism-based. The procedure, abridged: as §5
Where [11] appears, read: Staphylococcus, 24 h, read-out: MIC.

In brackets after ≈: the same amount, converted by molar mass. Activity calls are given as the source filed them.

One may read the MIC as the smallest concentration in the dilution series that meets the test's criterion for growth inhibition.

Take `COC1OC(C)(c2ccc(-c3ccccc3)cc2)C(O)CC1N1CCOCC1` (stereo unspecified): the MIC entry (in test [1]; in the test on Enterococcus faecalis; in the test with Staphylococcus [2]; in the test on Candida albicans; in the test with Proteus vulgaris; with Staphylococcus [3]) was “inactive” each time. The MIC result (in [4]; in the test on Nannizzia gypsea; in the test on Klebsiella pneumoniae; in the test on Serratia marcescens; with Klebsiella aerogenes; in the test with Pseudomonas aeruginosa) was “inactive” in each case. For the same compound, the MIC entry with Escherichia coli is “inactive”. Besides, the outcome with Eimeria tenella [5] was inactive.

Take `COC1OC(C)(c2ccc(-c3ccccc3)cc2)C(O)CC1N1CCN(C)CC1` (stereo unspecified): the MIC entry (in test [1]; in the test with Enterococcus faecalis; in the test on Staphylococcus [2]; with Candida albicans; with Proteus vulgaris; in the test with Staphylococcus [3]) was “inactive” each time. For the same compound, the MIC entry (in test [4]; with Nannizzia gypsea; in the test with Klebsiella pneumoniae; with Serratia marcescens; in the test on Klebsiella aerogenes; with Pseudomonas aeruginosa) was “inactive” in each case. The MIC result in the test on Escherichia coli was “inactive”. For the same compound, the outcome in the test on Eimeria tenella [6] was Active. For the same compound, the outcome in the test on Eimeria acervulina [7] was inactive.

Regarding `CCCCc1cc2c(=O)c(C(=O)OC)c[nH]c2cc1OCc1ccccc1`, the result in the test with Eimeria tenella [8] was Active.

As for `COC1OC(C)(c2ccc(-c3ccccc3)cc2)C(=O)CC1N1CCN(C)CC1` (stereo unspecified), the minimum inhibitory concentration (MIC) in test [9] was found to be 6.2 µg/mL (≈ 15.7 µM); with Enterococcus faecalis (Enterococcus faecalis, 24 h, read-out: MIC), 6.2 µg/mL (≈ 15.7 µM); in the test with Staphylococcus [2] (setting [11]), 6.2 µg/mL (≈ 15.7 µM); in the test on Proteus vulgaris (Proteus vulgaris, 24 h, read-out: MIC), 6.2 µg/mL (≈ 15.7 µM); with Staphylococcus [3] (setting [11]) it was 6.2 µg/mL (≈ 15.7 µM); in [4], 1.6 µg/mL (≈ 4.06 µM). Also, the minimum inhibitory concentration (MIC) in the test on Nannizzia gypsea (Nannizzia gypsea, 240 h, read-out: MIC) was 3.2 µg/mL (≈ 8.11 µM); in the test on Klebsiella pneumoniae (Klebsiella pneumoniae, 24 h, read-out: MIC), 6.2 µg/mL (≈ 15.7 µM); in the test on Serratia marcescens (Serratia marcescens, 24 h, read-out: MIC), 6.2 µg/mL (≈ 15.7 µM); in the test on Klebsiella aerogenes (Klebsiella aerogenes, 24 h, read-out: MIC), 6.2 µg/mL (≈ 15.7 µM); with Pseudomonas aeruginosa (Pseudomonas aeruginosa, 24 h, read-out: MIC), 6.2 µg/mL (≈ 15.7 µM); in the test with Escherichia coli (Escherichia coli, 198, 24 h, read-out: MIC), 6.2 µg/mL (≈ 15.7 µM). The result in the test with Eimeria acervulina [10] was Active. For the same compound, the outcome in the test with Eimeria tenella [5] was inactive.

`COC1C=CC(=O)C(C)(c2ccc(-c3ccccc3)cc2)O1` (single isomer, unassigned; isomer 1): the MIC in test [4] was 8 µg/mL (≈ 27.2 µM). Also, in the test with Eimeria tenella [5], the result was inactive.

In the case of `CNC1CC(O)C(C)(c2ccc(-c3ccccc3)cc2)OC1OC` (stereo unspecified), the MIC result (in [1]; in the test on Enterococcus faecalis; in the test with Staphylococcus [2]; in the test on Candida albicans; with Proteus vulgaris; in the test on Staphylococcus [3]) was “inactive” in each case. The MIC result (in [4]; in the test with Nannizzia gypsea; with Klebsiella pneumoniae; in the test with Serratia marcescens; in the test on Klebsiella aerogenes; with Pseudomonas aeruginosa) was “inactive” in each case. Moreover, in the test with Escherichia coli, the MIC result was “inactive”. Moreover, the result with Eimeria tenella [5] and with Eimeria acervulina [7] was inactive.

These data come from ChEMBL document CHEMBL3272204, “Products from furans. 1. Sunthesis and anticoccidial and antimicrobial activity of 5-amino-5,6-dihydro-6-methoxy-2-methyl-2-(4'-biphenylyl)-2H-pyran-3(4H)-ones and related compounds” (1976).
